Results taken from ChEMBL document CHEMBL5303300, “EUbOPEN Chemogenomics Library - Multiplex” (2023).
Values joined by “and” are separate entries in the source; they are usually repeats but may differ in a detail not shown here. Equal entries are not always repeated.

What was measured:
Type in all cases: toxicity, cell-based
[1] = tested on: U2OS; test: Multiplex assay against U2OS; settings: human, number of replicates 2
Summary of the method: (§1)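 Live cells were stained at seeding with Hoechst33342, BioTracker Green Microtubule Cytoskeleton Dye, MitoTracker Red and Annexin V Alexa Fluor 680. Following compound addition, they were imaged on a CQ1 microscope at 37°C and 5% CO2 and gated by CellPathfinder machine learning into Hoechst high-intensity objects or normal cells, with normal cells split into healthy, pyknosed or fragmented nuclei and pyknosed cells into mitotic or apoptotic. Tubulin, mitochondrial-mass and membrane-permeability phenotypes are per cents of healthy-nucleus cells.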

[2] = tested on: HEK-293T; test: Multiplex assay against HEK293T; settings: human, number of replicates 2; summary of the method: as §1
[3] = tested on: Fibroblast; test: Multiplex assay against human fibroblast; settings: number of replicates 2; summary of the method: as §1
[4] = 12 h, 1 µM, compound concentration 1 uM
[5] = 12 h, 10 µM, compound concentration 10 uM
[6] = 24 h, 1 µM, compound concentration 1 uM
[7] = 24 h, 10 µM, compound concentration 10 uM
[8] = 48 h, 1 µM, compound concentration 1 uM
[9] = 48 h, 10 µM, compound concentration 10 uM

## CC1=C(C)C(=O)C(C(C)(C)CC(=O)N(CCCCSC[C@H]2O[C@@H](n3cnc4c(N)ncnc43)[C@H](O)[C@@H]2O)Cc2cccc(-c3ccc(Cl)cc3)c2)=C(C)C1=O
[1]; [4]
  Population Apoptotic (%): 33% and 50%
  Population Fragmented Nuclei (%): 4% and 7%
  Population Healthy Nuclei (%): 85% and 72%
  Population Hoechst High Intensity Objects (%): 0%
  Population Membrane Permeable-Phenotype (%): 5% and 6%
  Population Mitochondria Different-Phenotype (%): 4% and 0%
  Population Mitotic Cells (%): 66% and 50%
  Population Normal (%): 99% and 100%
  Population Pyknosed Nuclei (%): 10% and 20%
  Population Tubulin-Different-Phenotype (%): 57% and 34%
[1]; [5]
  Population Apoptotic (%): 75% and 58%
  Population Fragmented Nuclei (%): 8% and 4%
  Population Healthy Nuclei (%): 69% and 79%
  Population Hoechst High Intensity Objects (%): 0%
  Population Membrane Permeable-Phenotype (%): 16% and 24%
  Population Mitochondria Different-Phenotype (%): 40% and 33%
  Population Mitotic Cells (%): 25% and 41%
  Population Normal (%): 100%
  Population Pyknosed Nuclei (%): 22% and 16%
  Population Tubulin-Different-Phenotype (%): 96% and 86%
[1]; [6]
  Population Apoptotic (%): 53% and 77%
  Population Fragmented Nuclei (%): 2% and 6%
  Population Healthy Nuclei (%): 89% and 77%
  Population Hoechst High Intensity Objects (%): 0%
  Population Membrane Permeable-Phenotype (%): 3% and 4%
  Population Mitochondria Different-Phenotype (%): 4% and 6%
  Population Mitotic Cells (%): 46% and 22%
  Population Normal (%): 99% and 100%
  Population Pyknosed Nuclei (%): 7% and 15%
  Population Tubulin-Different-Phenotype (%): 66% and 42%
[1]; [7]
  Population Apoptotic (%): 87% and 79%
  Population Healthy Nuclei (%): 53% and 70%
  Population Hoechst High Intensity Objects (%): 0%
  Population Membrane Permeable-Phenotype (%): 50% and 23%
  Population Mitochondria Different-Phenotype (%): 42% and 45%
  Population Mitotic Cells (%): 12% and 20%
  Population Normal (%): 100% and 99%
  Population Pyknosed Nuclei (%): 30% and 25%
  Population Tubulin-Different-Phenotype (%): 78% and 90%
[1]; [8]
  Population Apoptotic (%): 100% and 39%
  Population Fragmented Nuclei (%): 9% and 3%
  Population Healthy Nuclei (%): 77% and 89%
  Population Hoechst High Intensity Objects (%): 0%
  Population Membrane Permeable-Phenotype (%): 4% and 1%
  Population Mitochondria Different-Phenotype (%): 7% and 0%
  Population Normal (%): 100%
  Population Pyknosed Nuclei (%): 12% and 7%
  Population Tubulin-Different-Phenotype (%): 56% and 79%
[1]; [9]
  Population Apoptotic (%): 68% and 78%
  Population Healthy Nuclei (%): 32% and 66%
  Population Hoechst High Intensity Objects (%): 0%
  Population Membrane Permeable-Phenotype (%): 66% and 36%
  Population Mitochondria Different-Phenotype (%): 58% and 52%
  Population Mitotic Cells (%): 31% and 21%
  Population Normal (%): 100% and 99%
  Population Pyknosed Nuclei (%): 51% and 28%
  Population Tubulin-Different-Phenotype (%): 100% and 82%
[2]; [4]
  Population Apoptotic (%): 40% and 44%
  Population Fragmented Nuclei (%): 4%
  Population Healthy Nuclei (%): 89% and 86%
  Population Hoechst High Intensity Objects (%): 6% and 7%
  Population Membrane Permeable-Phenotype (%): 4% and 3%
  Population Mitochondria Different-Phenotype (%): 10% and 11%
  Population Mitotic Cells (%): 59% and 55%
  Population Normal (%): 93% and 92%
  Population Pyknosed Nuclei (%): 6% and 8%
  Population Tubulin-Different-Phenotype (%): 71% and 70%
  Total Cell Count: 874 and 797
[2]; [5]
  Population Apoptotic (%): 52% and 54%
  Population Fragmented Nuclei (%): 2%
  Population Healthy Nuclei (%): 82% and 81%
  Population Hoechst High Intensity Objects (%): 7%
  Population Membrane Permeable-Phenotype (%): 10% and 3%
  Population Mitochondria Different-Phenotype (%): 48% and 51%
  Population Mitotic Cells (%): 47% and 45%
  Population Normal (%): 92%
  Population Pyknosed Nuclei (%): 14% and 15%
  Population Tubulin-Different-Phenotype (%): 88% and 92%
  Total Cell Count: 506 and 434
[2]; [6]
  Population Apoptotic (%): 21% and 25%
  Population Fragmented Nuclei (%): 8% and 6%
  Population Healthy Nuclei (%): 87%
  Population Hoechst High Intensity Objects (%): 8%
  Population Membrane Permeable-Phenotype (%): 6% and 3%
  Population Mitochondria Different-Phenotype (%): 2% and 5%
  Population Mitotic Cells (%): 78% and 74%
  Population Normal (%): 91%
  Population Pyknosed Nuclei (%): 4% and 6%
  Population Tubulin-Different-Phenotype (%): 50%
  Total Cell Count: 1418 and 1263
[2]; [7]
  Population Apoptotic (%): 46% and 64%
  Population Fragmented Nuclei (%): 3%
  Population Healthy Nuclei (%): 81%
  Population Hoechst High Intensity Objects (%): 7% and 9%
  Population Membrane Permeable-Phenotype (%): 4% and 3%
  Population Mitochondria Different-Phenotype (%): 62% and 59%
  Population Mitotic Cells (%): 53% and 35%
  Population Normal (%): 92% and 90%
  Population Pyknosed Nuclei (%): 15% and 14%
  Population Tubulin-Different-Phenotype (%): 88% and 93%
  Total Cell Count: 524 and 473
[2]; [8]
  Population Apoptotic (%): 10% and 13%
  Population Fragmented Nuclei (%): 24% and 15%
  Population Healthy Nuclei (%): 74% and 81%
  Population Hoechst High Intensity Objects (%): 10% and 9%
  Population Membrane Permeable-Phenotype (%): 6% and 5%
  Population Mitochondria Different-Phenotype (%): 0%
  Population Mitotic Cells (%): 89% and 86%
  Population Normal (%): 89% and 90%
  Population Pyknosed Nuclei (%): 1% and 2%
  Population Tubulin-Different-Phenotype (%): 25% and 28%
  Total Cell Count: 3744 and 2984
[2]; [9]
  Population Apoptotic (%): 55% and 62%
  Population Fragmented Nuclei (%): 4% and 5%
  Population Healthy Nuclei (%): 87% and 88%
  Population Hoechst High Intensity Objects (%): 6% and 10%
  Population Membrane Permeable-Phenotype (%): 8% and 6%
  Population Mitochondria Different-Phenotype (%): 47%
  Population Mitotic Cells (%): 44% and 37%
  Population Normal (%): 93% and 89%
  Population Pyknosed Nuclei (%): 7% and 5%
  Population Tubulin-Different-Phenotype (%): 93% and 92%
  Total Cell Count: 622 and 637
[3]; [4]
  Population Apoptotic (%): 43% and 35%
  Population Fragmented Nuclei (%): 13% and 7%
  Population Healthy Nuclei (%): 72% and 77%
  Population Hoechst High Intensity Objects (%): 0%
  Population Membrane Permeable-Phenotype (%): 1% and 6%
  Population Mitochondria Different-Phenotype (%): 0% and 1%
  Population Mitotic Cells (%): 56% and 64%
  Population Normal (%): 100%
  Population Pyknosed Nuclei (%): 14%
  Population Tubulin-Different-Phenotype (%): 34% and 18%
  Total Cell Count: 228 and 306
[3]; [5]
  Population Apoptotic (%): 36% and 30%
  Population Fragmented Nuclei (%): 11% and 17%
  Population Healthy Nuclei (%): 76% and 62%
  Population Hoechst High Intensity Objects (%): 0% and 1%
  Population Membrane Permeable-Phenotype (%): 18% and 15%
  Population Mitochondria Different-Phenotype (%): 4% and 3%
  Population Mitotic Cells (%): 63% and 69%
  Population Normal (%): 100% and 99%
  Population Pyknosed Nuclei (%): 11% and 19%
  Population Tubulin-Different-Phenotype (%): 73% and 74%
  Total Cell Count: 186 and 201
[3]; [6]
  Population Apoptotic (%): 57% and 51%
  Population Fragmented Nuclei (%): 8% and 9%
  Population Healthy Nuclei (%): 85% and 79%
  Population Hoechst High Intensity Objects (%): 0%
  Population Membrane Permeable-Phenotype (%): 5% and 2%
  Population Mitochondria Different-Phenotype (%): 2% and 1%
  Population Mitotic Cells (%): 42% and 48%
  Population Normal (%): 99% and 100%
  Population Pyknosed Nuclei (%): 5% and 11%
  Population Tubulin-Different-Phenotype (%): 24% and 12%
  Total Cell Count: 235 and 305
[3]; [7]
  Population Apoptotic (%): 46% and 45%
  Population Fragmented Nuclei (%): 13% and 14%
  Population Healthy Nuclei (%): 78% and 68%
  Population Hoechst High Intensity Objects (%): 0%
  Population Membrane Permeable-Phenotype (%): 4% and 8%
  Population Mitochondria Different-Phenotype (%): 13% and 17%
  Population Mitotic Cells (%): 53% and 54%
  Population Normal (%): 100% and 99%
  Population Pyknosed Nuclei (%): 8% and 17%
  Population Tubulin-Different-Phenotype (%): 78% and 83%
  Total Cell Count: 182 and 183
[3]; [8]
  Population Apoptotic (%): 50%
  Population Fragmented Nuclei (%): 12% and 13%
  Population Healthy Nuclei (%): 83% and 81%
  Population Hoechst High Intensity Objects (%): 0%
  Population Membrane Permeable-Phenotype (%): 3% and 1%
  Population Mitochondria Different-Phenotype (%): 0%
  Population Mitotic Cells (%): 50%
  Population Normal (%): 99%
  Population Pyknosed Nuclei (%): 3% and 5%
  Population Tubulin-Different-Phenotype (%): 13% and 5%
  Total Cell Count: 257 and 316
[3]; [9]
  Population Apoptotic (%): 71% and 65%
  Population Fragmented Nuclei (%): 18% and 20%
  Population Healthy Nuclei (%): 74% and 69%
  Population Hoechst High Intensity Objects (%): 0%
  Population Membrane Permeable-Phenotype (%): 0% and 5%
  Population Mitochondria Different-Phenotype (%): 6% and 13%
  Population Mitotic Cells (%): 28% and 35%
  Population Normal (%): 100%
  Population Pyknosed Nuclei (%): 7% and 10%
  Population Tubulin-Different-Phenotype (%): 76% and 69%
  Total Cell Count: 197
